Measured values: ChEMBL document CHEMBL1124262, “Cardiotonic agents. Synthesis and inotropic activity of a series of isoquinolin-3-ol derivatives” (J Med Chem, 1988)

Columns and labels:
Canis familiaris [1] = experiment: Percent change in heart rate (HR) in anesthetized open chest dogs after a iv dose of 1.875 mg/kg; assay type: functional, Canis lupus familiaris
Outline: (§1)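 Anesthetized open-chest dogs, one drug per animal. Compound is in DMF diluted to 10% in saline, or given as the HCl salt in saline. It is infused into the femoral vein by pump at 0.58-2.2 mL/min in 3-4 stepwise cumulative doses, each over 5 min after the prior peak. Readings are CF by right-ventricle strain gauge, dP/dtmax by Millar LV catheter, HR by cardiotachometer and MAP from femoral artery, as % change from predrug control.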

Canis familiaris [2] = experiment: Percent change in left ventricular pressure (dP/dtmax) in anesthetized dog after iv administration at 1.875 mg/kg; assay type: functional, Canis lupus familiaris, Heart left ventricle; outline: as §1
Canis familiaris [3] = experiment: Percent increase in contractile force (CF) in anesthetized open-chest dogs iv administration of 1.875 mg/kg; assay type: functional, Canis lupus familiaris
Outline: (§2)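 Anesthetized open-chest dogs. After a right thoracotomy, contractile force was recorded by a Walton Brodie strain gauge sutured to the right ventricle at 100 g baseline tension. Compound was given iv by infusion pump into a femoral vein, one drug per animal, in three to four stepwise increasing doses. Each dose ran over 5 min, starting once the previous dose's effect peaked. Values are % increase over predrug control vs cumulative mg/kg dose.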

Canis familiaris [4] = experiment: Percent change in mean arterial blood pressure (MAP) in anesthetized open chest dogs iv administration at 1.875 mg/kg; assay type: functional, Canis lupus familiaris; outline: as §1
Canis familiaris [5] = experiment: Change in heart rate of anaesthetized, open chest dogs following 0.875 mg/kg i.v. administration.; assay type: functional, Canis lupus familiaris; settings: route intravenous; outline: as §1
Canis familiaris [6] = experiment: Percent change in heart rate (HR) in anesthetized open chest dogs after a iv dose of 0.375 mg/kg; assay type: functional, Canis lupus familiaris; outline: as §1
Canis familiaris [7] = experiment: Percent increase in contractile force (CF) in anesthetized open-chest dogs iv administration of 0.375 mg/kg; assay type: functional, Canis lupus familiaris; outline: as §2
Canis familiaris [8] = experiment: Percent change in mean arterial blood pressure (MAP) in anesthetized open chest dogs iv administration at 0.3750 mg/kg; assay type: functional, Canis lupus familiaris; settings: dose 0.375 mg/kg; outline: as §1
Canis familiaris [9] = experiment: Percent change in left ventricular pressure (dP/dtmax) in anesthetized dog after iv administration at 0.375 mg/kg; assay type: functional, Canis lupus familiaris, Heart left ventricle; outline: as §1
Canis familiaris [10] = experiment: Change in left ventricular pressure of anaesthetized, open chest dogs following 0.875 mg/kg i.v. administration.; assay type: functional, Canis lupus familiaris, Heart left ventricle; settings: route intravenous; outline: as §1
Canis familiaris [11] = experiment: Change in heart contractile force of anaesthetized, open chest dogs following 0.875 mg/kg i.v. administration.; assay type: functional, Canis lupus familiaris; settings: route intravenous; outline: as §1
Canis familiaris [12] = experiment: Percent change in mean arterial blood pressure (MAP) in anesthetized open chest dogs iv administration at 0.8750 mg/kg; assay type: functional, Canis lupus familiaris; settings: dose 0.875 mg/kg; outline: as §1
Canis familiaris [13] = experiment: 50% increase in contractile force in one to three anesthetized dogs administered intravenously; assay type: functional; settings: Canis lupus familiaris, iv
Outline: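 Anesthetized dogs (one to three). Compound is infused iv in three to four stepwise increasing doses, each over 5 min once the previous effect has peaked. Contractile force is recorded with a Walton Brodie strain gauge on the right ventricle. The dose (μg/kg) giving a 50% rise over control CF is read from the dose-response curve, graphically (n < 3) or by linear regression (n ≥ 3).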

Phosphodiesterase 3 = Phosphodiesterase 3 (Homo sapiens, UniProt Q14432+Q13370); experiment: Inhibition of phosphodiesterase fraction III in anesthetized open chest dogs; assay type: functional, Canis lupus familiaris; settings: target entry is the homologue from another species
Outline: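 Enzyme is dog heart PDE-III, the third DEAE-cellulose fraction eluted at 800 mM sodium acetate. Compounds are tested at 0.01–1000 μM with 0.25 μM cAMP containing [³H]cAMP, in 0.05 M Tris-HCl pH 7.4 with 5 mM MgCl2. The reaction is stopped by heat, then snake venom converts product to adenosine. [³H]adenosine is counted by scintillation after Dowex separation. IC50 comes from ≥2 determinations, each in duplicate.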

Canis familiaris [14] = experiment: Percent change in mean arterial blood pressure (MAP) in anesthetized open chest dogs iv administration at 0.875 mg/kg; assay type: functional, Canis lupus familiaris; outline: as §1
Canis familiaris [15] = experiment: Percent change in heart rate (HR) in anesthetized open chest dogs after a iv dose of 0.05 mg/kg; assay type: functional, Canis lupus familiaris; outline: as §1
Canis familiaris [16] = experiment: Percent increase in contractile force (CF) in anesthetized open-chest dogs iv administration of 0.050 mg/kg; assay type: functional, Canis lupus familiaris; settings: dose 0.05 mg/kg; outline: as §1
Canis familiaris [17] = experiment: Percent change in mean arterial blood pressure (MAP) in anesthetized open chest dogs iv administration at 0.050 mg/kg; assay type: functional, Canis lupus familiaris; settings: dose 0.05 mg/kg; outline: as §1
Canis familiaris [18] = experiment: Percent change in left ventricular pressure (dP/dtmax) in anesthetized dog after iv administration at 0.05 mg/kg; assay type: functional, Canis lupus familiaris, Heart left ventricle; outline: as §1

SMILES: Cc1nc(O)c(Cl)c2cc3c(cc12)OCO3
- Change (Canis familiaris [1]): 28%
- Increase (Canis familiaris [2]): 51%
- Increase (Canis familiaris [3]): 88%
- Change (Canis familiaris [4]): -22%

SMILES: CCCc1nc(O)c(CCC(=O)OC)c2cc(OC)c(OC)cc12
- Change (Canis familiaris [5]): 2%
- Increase (Canis familiaris [2]): 19%
- Increase (Canis familiaris [3]): 17%
- Change (Canis familiaris [4]): -4%

SMILES: COC(=O)Oc1cc2cc(OC)c(OC)cc2c(C)n1
- Change (Canis familiaris [6]): 19%
- Increase (Canis familiaris [7]): 119%
- Change (Canis familiaris [8]): -8%
- Increase (Canis familiaris [9]): 66%

SMILES: CNC(=O)CCc1c(O)nc(C)c2cc(OC)c(OC)cc12
- Change (Canis familiaris [1]): 7%
- Increase (Canis familiaris [3]): 62%
- Change (Canis familiaris [4]): -5%
- Increase (Canis familiaris [10]): 40%

SMILES: COc1cc2c(C)nc(O)c(CCC(=O)N(C)C)c2cc1OC
- Change (Canis familiaris [1]): -2%
- Increase (Canis familiaris [2]): -5%
- Increase (Canis familiaris [3]): 16%
- Change (Canis familiaris [4]): -14%

SMILES: COc1cc2c(C)nc(O)c(CC(C)C)c2cc1OC
- Change (Canis familiaris [1]): 10%
- Increase (Canis familiaris [2]): 25%
- Increase (Canis familiaris [3]): 39%
- Change (Canis familiaris [4]): -6%

SMILES: COC(=O)CCc1c(O)nc(C)c2cc3c(cc12)OCO3
- Change (Canis familiaris [5]): 38%
- Increase (Canis familiaris [11]): 131%
- Change (Canis familiaris [12]): -21%
- Increase (Canis familiaris [10]): 118%

SMILES: COC(=O)c1c(O)nc(C)c2cc(OC)c(OC)cc12
- Change (Canis familiaris [1]): 6%
- Increase (Canis familiaris [2]): 19%
- Increase (Canis familiaris [3]): 39%
- Change (Canis familiaris [4]): -3%

SMILES: COC(=O)CCc1c(O)ncc2cc3c(cc12)OCO3
- Change (Canis familiaris [1]): 6%
- Increase (Canis familiaris [2]): 28%
- Increase (Canis familiaris [3]): 26%
- Change (Canis familiaris [4]): 0%

SMILES: COc1cc2c(C)nc(O)c(CCC(N)=O)c2cc1OC
- Change (Canis familiaris [1]): 11%
- Increase (Canis familiaris [2]): 29%
- Increase (Canis familiaris [3]): 49%
- Change (Canis familiaris [4]): -9%

SMILES: CCOc1cc2c(C)nc(O)c(CC)c2cc1OC
- Change (Canis familiaris [5]): 26%
- ED50 (Canis familiaris [13]): 0.02 mg/kg
- Increase (Canis familiaris [11]): 118%
- Change (Canis familiaris [12]): -46%
- Increase (Canis familiaris [10]): 6%
- IC50 (Phosphodiesterase 3): 2 µM

SMILES: COC(=O)Cc1c(O)nc(C)c2cc(OC)c(OC)cc12
- Change (Canis familiaris [5]): 6%
- Increase (Canis familiaris [11]): 42%
- Change (Canis familiaris [12]): -1%
- Increase (Canis familiaris [10]): 28%

SMILES: COc1cc2c(C)nc(O)c(C3CCCC3)c2cc1OC
- Change (Canis familiaris [1]): 5%
- Increase (Canis familiaris [2]): 22%
- ED50 (Canis familiaris [13]): 1.88 mg/kg
- Increase (Canis familiaris [3]): 46%
- Change (Canis familiaris [4]): 3%
- IC50 (Phosphodiesterase 3): 128 µM

SMILES: COc1ccc2cc(O)nc(C)c2c1OC
- Change (Canis familiaris [5]): 10%
- Increase (Canis familiaris [11]): 62%
- Change (Canis familiaris [14]): -6%
- Increase (Canis familiaris [10]): 51%

SMILES: COc1ccc2[nH]c(=O)nc(C)c2c1OC [BEMARINONE]
- Change (Canis familiaris [6]): 11%
- Increase (Canis familiaris [7]): 71%
- Change (Canis familiaris [8]): -6%
- Increase (Canis familiaris [9]): 30%

SMILES: COc1cc2c(C)nc(O)c(CCC(=O)O)c2cc1OC
- Change (Canis familiaris [1]): 5%
- Increase (Canis familiaris [2]): 42%
- Increase (Canis familiaris [3]): 75%
- Change (Canis familiaris [4]): -3%

SMILES: CCOC(=O)CCc1c(O)nc(C)c2cc(OC)c(OC)cc12
- Change (Canis familiaris [5]): 8%
- Increase (Canis familiaris [11]): 60%
- Change (Canis familiaris [12]): -4%
- Increase (Canis familiaris [10]): 20%

SMILES: COc1cc2c(C)nc(O)c(C(C)C)c2cc1OC
- Change (Canis familiaris [15]): 6%
- ED50 (Canis familiaris [13]): 0.025 mg/kg
- Increase (Canis familiaris [16]): 76%
- Change (Canis familiaris [17]): -5%
- Increase (Canis familiaris [18]): 54%
- IC50 (Phosphodiesterase 3): 7 µM

SMILES: COC(=O)CCc1c(O)nc(C(C)C)c2cc(OC)c(OC)cc12
- Change (Canis familiaris [1]): 7%
- Increase (Canis familiaris [2]): 17%
- Increase (Canis familiaris [3]): 15%
- Change (Canis familiaris [4]): 3%

SMILES: CNC(=O)c1c(O)nc(C)c2cc(OC)c(OC)cc12
- Change (Canis familiaris [1]): 0%
- Increase (Canis familiaris [2]): 17%
- Increase (Canis familiaris [3]): 2%
- Change (Canis familiaris [4]): 4%

SMILES: COc1cc2c(C)nc(O)c(CCC(=O)OC(C)C)c2cc1OC
- Change (Canis familiaris [1]): 3%
- Increase (Canis familiaris [2]): 15%
- Increase (Canis familiaris [3]): 22%
- Change (Canis familiaris [4]): -6%

SMILES: COc1cc2cc(O)nc(C)c2c(OC)c1OC
- Change (Canis familiaris [5]): 13%
- Increase (Canis familiaris [11]): 76%
- Change (Canis familiaris [14]): -2%
- Increase (Canis familiaris [10]): 45%

SMILES: CCc1nc(O)c(CCC(=O)OC)c2cc(OC)c(OC)cc12
- Change (Canis familiaris [5]): 10%
- Increase (Canis familiaris [11]): 47%
- Change (Canis familiaris [12]): -3%
- Increase (Canis familiaris [10]): 33%

SMILES: Br.COc1cc2c(C)nc(O)c(Br)c2cc1OC
- Change (Canis familiaris [5]): 26%
- ED50 (Canis familiaris [13]): 0.185 mg/kg
- Increase (Canis familiaris [11]): 128%
- Change (Canis familiaris [12]): -40%
- Increase (Canis familiaris [10]): 25%
- IC50 (Phosphodiesterase 3): 10 µM

SMILES: CCOc1cc2cc(O)nc(C)c2cc1OCC
- Change (Canis familiaris [5]): 15%
- Increase (Canis familiaris [11]): 84%
- Change (Canis familiaris [12]): -11%
- Increase (Canis familiaris [10]): 42%

SMILES: COc1ccc2c(C)nc(O)cc2c1OC
- Change (Canis familiaris [1]): 3%
- Increase (Canis familiaris [2]): 13%
- Increase (Canis familiaris [11]): 28%
- Change (Canis familiaris [4]): 1%

SMILES: CCCCOc1cc2c(C)nc(O)cc2cc1OC
- Change (Canis familiaris [5]): 26%
- ED50 (Canis familiaris [13]): 0.13 mg/kg
- Increase (Canis familiaris [11]): 182%
- Change (Canis familiaris [12]): -18%
- Increase (Canis familiaris [10]): 58%
- IC50 (Phosphodiesterase 3): 37 µM

SMILES: COC(=O)CCc1c(O)nc(C)c2c(OC)c(OC)c(OC)cc12
- Change (Canis familiaris [5]): 8%
- Increase (Canis familiaris [11]): 22%
- Change (Canis familiaris [12]): -4%
- Increase (Canis familiaris [10]): 20%

SMILES: COc1ccc2cc(O)nc(C)c2c1
- Change (Canis familiaris [5]): 19%
- Increase (Canis familiaris [11]): 114%
- Change (Canis familiaris [12]): -18%
- Increase (Canis familiaris [10]): 87%

SMILES: COc1cc2c(C)nc(O)c(Cl)c2cc1OC
- Change (Canis familiaris [5]): 29%
- ED50 (Canis familiaris [13]): 0.12 mg/kg
- Increase (Canis familiaris [11]): 89%
- Change (Canis familiaris [12]): 1%
- Increase (Canis familiaris [10]): 88%
- IC50 (Phosphodiesterase 3): 62 µM

SMILES: COC(=O)CCc1c(O)ncc2cc(OC)c(OC)cc12
- Change (Canis familiaris [5]): 7%
- Increase (Canis familiaris [11]): 53%
- Change (Canis familiaris [12]): -4%
- Increase (Canis familiaris [10]): 24%

SMILES: CCOc1cc2c(C)nc(O)cc2cc1OC
- Change (Canis familiaris [5]): 22%
- Increase (Canis familiaris [11]): 197%
- Change (Canis familiaris [14]): -10%
- Increase (Canis familiaris [10]): 88%

SMILES: CCOc1cc2cnc(O)cc2cc1OC
- Change (Canis familiaris [1]): 7%
- Increase (Canis familiaris [2]): 32%
- Increase (Canis familiaris [3]): 34%
- Change (Canis familiaris [4]): 0%
